The source of these data is ChEMBL document CHEMBL1142735, “Discovery of a new series of centrally active tricyclic isoxazoles combining serotonin (5-HT) reuptake inhibition with alpha2-adrenoceptor blocking activity” (J Med Chem, 2005).

In assay [1] the test system is Rattus norvegicus. Put plainly: Effective dose for reversal of medetomidine-Induced loss of righting was determined by oral administration. In kind it is functional. In short, it runs like this: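 Oral pretreatment of overnight-fasted male Wistar rats (200-250 g), then medetomidine 0.10 mg/kg iv (reversal means no loss of righting) or pCA 5 mg/kg sc (excitation scored 0-3 over 15 min from 45 min after pCA; inhibition means score <2). Doses taken from a geometric series.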

The target of assay [2] is T1, 5-hydroxytryptamine receptor 2C (Homo sapiens, UniProt P28335).
T1 sequence (P28335 whole entry): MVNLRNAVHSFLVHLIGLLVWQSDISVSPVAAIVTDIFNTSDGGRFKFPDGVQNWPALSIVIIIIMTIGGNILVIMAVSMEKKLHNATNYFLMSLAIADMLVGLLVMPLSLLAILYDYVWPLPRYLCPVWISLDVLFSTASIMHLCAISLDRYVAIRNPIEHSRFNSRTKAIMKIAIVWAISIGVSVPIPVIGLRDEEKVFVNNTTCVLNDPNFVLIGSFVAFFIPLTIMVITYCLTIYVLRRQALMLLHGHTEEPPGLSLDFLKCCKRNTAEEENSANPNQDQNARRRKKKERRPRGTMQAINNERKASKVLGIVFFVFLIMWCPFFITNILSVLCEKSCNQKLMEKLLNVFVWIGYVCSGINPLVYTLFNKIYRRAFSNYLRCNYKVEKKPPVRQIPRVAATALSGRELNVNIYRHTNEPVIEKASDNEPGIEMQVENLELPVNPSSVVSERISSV
Put plainly: Inhibition of [3H]- mesulergine binding to 5-hydroxytryptamine 2C receptor. In short, it runs like this:
(§1)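 Radioligand competition binding on membranes from cell lines carrying the human target, incubated with the labelled ligand under optimized conditions. Separation by filtration, except α1A and D3, which used scintillation proximity assay.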

For assay [3], the system named is Rattus norvegicus. Put plainly: Effective dose concentration for antagonism ofpCA-Induced excitation was determined by subcutaneous administration. In kind it is functional. The following applies: sc. In short, it runs like this:
(§2)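 Male Wistar rats (200-250 g), fasted overnight, given test compound or solvent sc before challenge. Loss of righting induced by medetomidine 0.10 mg/kg iv; reversal means no loss of righting. Excitation induced by pCA 5 mg/10 mL/kg sc and scored 0-3 over 15 min starting 45 min after pCA; inhibition means score <2.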

In assay [4] the target is T2, 5-hydroxytryptamine receptor 1A (Homo sapiens, UniProt P08908).
T2 sequence (P08908 whole entry): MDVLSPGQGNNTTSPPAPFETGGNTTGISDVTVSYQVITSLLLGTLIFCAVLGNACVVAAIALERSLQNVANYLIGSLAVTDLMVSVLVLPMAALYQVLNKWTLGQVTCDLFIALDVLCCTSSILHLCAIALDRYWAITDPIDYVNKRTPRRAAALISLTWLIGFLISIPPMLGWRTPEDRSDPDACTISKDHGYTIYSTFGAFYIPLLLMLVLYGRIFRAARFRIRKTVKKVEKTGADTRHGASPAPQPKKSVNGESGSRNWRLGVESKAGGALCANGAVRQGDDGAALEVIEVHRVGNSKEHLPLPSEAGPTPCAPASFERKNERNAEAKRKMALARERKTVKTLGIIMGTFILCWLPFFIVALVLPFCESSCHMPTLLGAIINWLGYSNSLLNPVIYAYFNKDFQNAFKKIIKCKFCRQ
Put plainly: Inhibition of [3H]8-OH-DPAT binding to 5-hydroxytryptamine 1A receptor. In short, it runs like this: as §1

The target of the next assay is Histamine H1 receptor (Homo sapiens, UniProt P35367). Put plainly: Inhibition of [3H]pyrilamine binding to Histamine H1 receptor. In short, it runs like this:
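Radioligand competition on membranes from a cell line transfected with the human target, incubated under optimized conditions. Stopped by rapid filtration. Ki by Cheng-Prusoff.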

In assay [5] the target is T3, Sodium-dependent serotonin transporter (Homo sapiens, UniProt P31645). Briefly: Inhibition of [3H]- paroxetine binding to 5-HTT receptor, serotonin transporter. In short, it runs like this:
(§3)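 Human platelet membranes (50 µg protein) in 50 mM Tris-HCl pH 7.4 with 120 mM NaCl and 5 mM KCl. Competition against [3H]paroxetine (0.5 nM), 60 min at 25 °C. Nonspecific binding defined with imipramine (1 µM). Filtration over 0.1% PEI-presoaked GF/B, washed with incubation buffer. Sigmoidal fit of specific binding; Ki via Cheng-Prusoff.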

Assay [6] deals with T3, Sodium-dependent serotonin transporter. Put plainly: Binding affinity for serotonin transporter. In kind it is functional, Rattus norvegicus. In short, it runs like this: as §3
The target in assay [7] is T4, Alpha-2C adrenergic receptor (Homo sapiens, UniProt P18825).
T4 sequence (P18825 whole entry): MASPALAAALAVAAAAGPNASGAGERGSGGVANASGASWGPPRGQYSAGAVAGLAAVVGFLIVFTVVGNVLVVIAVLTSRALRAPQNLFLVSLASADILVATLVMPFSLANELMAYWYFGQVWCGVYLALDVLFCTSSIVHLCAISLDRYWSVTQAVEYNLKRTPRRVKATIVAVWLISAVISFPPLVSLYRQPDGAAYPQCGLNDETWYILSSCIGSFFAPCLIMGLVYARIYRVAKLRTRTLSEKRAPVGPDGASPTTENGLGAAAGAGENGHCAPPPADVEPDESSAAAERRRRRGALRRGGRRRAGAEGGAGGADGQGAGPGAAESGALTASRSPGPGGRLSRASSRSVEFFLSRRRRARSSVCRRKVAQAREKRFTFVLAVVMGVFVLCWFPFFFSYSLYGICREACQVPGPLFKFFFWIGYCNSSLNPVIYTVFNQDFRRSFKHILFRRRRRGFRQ
Briefly: Binding affinity for alpha-2C-adrenergic receptor. In short, it runs like this: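 Human alpha2C receptor stably expressed in CHO cell membranes (5-10 µg protein) in 25 mM glycylglycine, pH 7.6. Competition against [3H]rauwolscine (1 nM), 30 min at 25 °C. Nonspecific binding defined with spiroxatrine (1 µM). Rapid filtration over GF/B, washed with ice-cold 50 mM Tris-HCl pH 8.0, scintillation counting. Sigmoidal curves fitted; Ki by Cheng-Prusoff.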

For assay [8], the system named is Rattus norvegicus. Briefly: Effective dose for antagonism ofpCA-Induced excitation was determined by subcutaneous administration. In kind it is functional. Particulars: sc. In short, it runs like this: as §2

The ED50 is the midpoint of the dose-response relation. By Ki is commonly meant a dissociation constant, usually derived from enzyme kinetics or from competition with a known ligand. Read a low Ki as a stronger hold on the target.

T3 sequence (P31645 whole entry): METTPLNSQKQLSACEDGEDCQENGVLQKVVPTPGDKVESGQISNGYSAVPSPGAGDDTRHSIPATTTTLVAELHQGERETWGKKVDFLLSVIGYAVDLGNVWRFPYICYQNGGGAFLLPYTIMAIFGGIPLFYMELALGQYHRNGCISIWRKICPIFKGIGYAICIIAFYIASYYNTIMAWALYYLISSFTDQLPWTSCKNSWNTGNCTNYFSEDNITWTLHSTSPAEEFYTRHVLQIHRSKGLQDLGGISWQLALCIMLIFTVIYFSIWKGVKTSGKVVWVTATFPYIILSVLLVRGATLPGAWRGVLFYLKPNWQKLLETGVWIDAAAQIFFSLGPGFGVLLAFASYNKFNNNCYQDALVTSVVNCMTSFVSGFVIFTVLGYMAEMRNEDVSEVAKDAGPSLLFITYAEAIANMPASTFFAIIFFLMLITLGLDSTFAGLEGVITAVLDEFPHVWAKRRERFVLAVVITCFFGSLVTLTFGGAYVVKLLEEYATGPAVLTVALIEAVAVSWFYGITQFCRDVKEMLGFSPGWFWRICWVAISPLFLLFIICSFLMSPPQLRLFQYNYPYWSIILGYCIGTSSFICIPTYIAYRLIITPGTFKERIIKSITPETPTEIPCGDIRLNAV
Sequence of Histamine H1 receptor (P35367 whole entry): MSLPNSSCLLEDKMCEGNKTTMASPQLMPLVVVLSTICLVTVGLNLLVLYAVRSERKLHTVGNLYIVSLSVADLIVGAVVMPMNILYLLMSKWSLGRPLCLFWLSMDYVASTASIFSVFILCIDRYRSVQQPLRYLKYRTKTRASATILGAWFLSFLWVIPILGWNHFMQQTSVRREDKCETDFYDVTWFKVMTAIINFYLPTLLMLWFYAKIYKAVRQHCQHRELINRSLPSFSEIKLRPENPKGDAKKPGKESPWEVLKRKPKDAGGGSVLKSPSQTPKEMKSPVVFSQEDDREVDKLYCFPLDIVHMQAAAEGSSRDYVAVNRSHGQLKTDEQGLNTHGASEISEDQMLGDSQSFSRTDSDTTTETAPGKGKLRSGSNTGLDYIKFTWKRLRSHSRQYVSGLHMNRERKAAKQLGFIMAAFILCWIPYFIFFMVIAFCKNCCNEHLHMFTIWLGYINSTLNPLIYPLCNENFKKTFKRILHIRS

For `COc1cc2c(cc1OC)C1=NO[C@@H](CN3CCN(C/C=C/c4ccccc4)CC3)[C@@H]1CO2`, the 50% effective dose (ED50) stood at 1.3 mg/kg with Rattus norvegicus [1] and 0.39 mg/kg in the assay on Rattus norvegicus [3]. Also, the Ki was over 1000 nM in assay [2], over 1000 nM in assay [4], over 1000 nM on Histamine H1 receptor and 1.2 nM in [5].

As to `COc1cc2c(cc1OC)C1=NO[C@@H](CN3CCN(C/C=C(\C)c4ccccc4)CC3)[C@@H]1CO2`, the Ki was 10 nM in [6]; over 1000 nM in assay [2]; over 1000 nM in assay [4]; over 1000 nM at Histamine H1 receptor; 0.6 nM in assay [7]. Also, the 50% effect level with Rattus norvegicus [3] (ED50) was put at a dose of 0.5 mg/kg.

With `COc1cc2c(cc1OC)C1=NO[C@@H](CN3CCN(C/C(C)=C/c4ccccc4)CC3)[C@@H]1CO2`, in the assay with Rattus norvegicus [1], the ED50 amounted to 0.63 mg/kg. Besides, the Ki in assay [2] is over 1000 nM; in assay [4] it was 475 nM; on Histamine H1 receptor it was 113 nM.

As to `COc1cc2c(cc1OC)C1=NO[C@@H](CN3CCN(Cc4ccc5ccccc5c4)CC3)[C@@H]1CO2`, the Ki in [6] was 1.7 nM; in [2], over 1000 nM; in assay [4], over 1000 nM; on Histamine H1 receptor it was 460 nM; in [7], 3.1 nM; in assay [5], 1.7 nM. The median effective dose (ED50) in the assay on Rattus norvegicus [3] and in the assay with Rattus norvegicus [8] was 0.08 mg/kg throughout.
